Test results reported in ChEMBL document CHEMBL1135836, “Cyclodextrin-derived host molecules as reversal agents for the neuromuscular blocker rocuronium bromide: synthesis and structure-activity relationships” (J Med Chem, 2002).

Key:
Format in all cases: functional
Cavia porcellus [1] = assay: In vivo reversal activity versus ~90% block by rocuronium in guinea pig
Procedure, shortened: (§1)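 Male Dunkin-Hartley guinea pigs (600-900 g), anaesthetized ip with pentobarbitone 10 mg/kg plus urethane 1000 mg/kg, tracheotomized and ventilated. Continuous iv rocuronium infusion (~10 nmol kg-1 min-1) was raised to a steady 85-90% block. Increasing iv doses of agent were given cumulatively. ED50 = 50% recovery versus preblock twitch, by regression. Mean ± SEM of at least two experiments, or one.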

Cavia porcellus [2] = assay: In vivo reversal activity versus ~90% block by rocuronium in guinea pig, expressed as % of maximum reversal at 10 umol/kg conc.; procedure, shortened: as §1
Mus musculus [3] = species: Mus musculus; assay: In vitro reversal activity versus ~90% block by rocuronium in isolated mouse hemidiaphragm, expressed as % of maximum reversal at 18 uM conc.
Mus musculus [4] = species: Mus musculus; assay: In vitro reversal activity versus ~90% block by rocuronium in isolated mouse hemidiaphragm, expressed as effective conc.
Mus musculus [5] = species: Mus musculus; assay: In vitro reversal activity versus ~90% block by rocuronium in isolated mouse hemidiaphragm, expressed as % of maximum reversal at 216 uM conc.
Cavia porcellus [6] = assay: In vivo reversal activity versus ~90% block by rocuronium in guinea pig, expressed as % of maximum reversal at 316 umol/kg conc.
Procedure, shortened: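 Male Dunkin-Hartley guinea pigs (600-900 g) anaesthetized ip with pentobarbitone 10 mg/kg plus urethane 1000 mg/kg, tracheotomized and artificially ventilated. Continuous iv rocuronium bromide infusion (~10 nmol kg-1 min-1) raised until steady-state twitch block of 85-90%. Increasing single iv doses of reversal agent given by a separate catheter. Max reversal is peak twitch recovery versus preblock height at highest dose tested; means ± SEM, n ≥ 2 or single experiment.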

Mus musculus [7] = species: Mus musculus; assay: In vitro reversal activity versus ~90% block by rocuronium in isolated mouse hemidiaphragm, expressed as % of maximum reversal at 360 uM conc.

Row | SMILES | ED50 (Cavia porcellus [1]) | Max reversal (Cavia porcellus [2]) | Max reversal (Mus musculus [3]) | EC50 (Mus musculus [4]) | Max reversal (Mus musculus [5]) | Max reversal (Cavia porcellus [6]) | Max reversal (Mus musculus [7])
1 | C[C@H](CSCC1O[C@@H]2O[C@@H]3C(CSC[C@H](C)C(=O)N4CCCC4C(=O)[O-])O[C@H](O[C@@H]4C(CSC[C@@H](C)C(=O)N5CCCC5C(=O)[O-])O[C@H](O[C@@H]5C(CSC[C@@H](C)C(=O)N6CCCC6C(=O)[O-])O[C@H](O[C@@H]6C(CSC[C@H](C)C(=O)N7CCCC7C(=O)[O-])O[C@H](O[C@@H]7C(CSC[C@@H](C)C(=O)N8CCCC8C(=O)[O-])O[C@H](O[C@@H]8C(CSC[C@H](C)C(=O)N9CCCC9C(=O)[O-])O[C@H](O[C@@H]9C(CSC[C@@H](C)C(=O)N%10CCCC%10C(=O)[O-])O[C@H](O[C@H]1C(O)C2O)C(O)C9O)C(O)C8O)C(O)C7O)C(O)C6O)C(O)C5O)C(O)C4O)C(O)C3O)C(=O)N1CCCC1C(=O)[O-].[Na+].[Na+].[Na+].[Na+].[Na+].[Na+].[Na+].[Na+] (stereo not given in full) | 1.49 µmol/kg | 103.6% | 35.7% | 33.9 µM |  |  | 
2 | O=C([O-])c1ccccc1SCC1O[C@@H]2O[C@@H]3C(CSc4ccccc4C(=O)[O-])O[C@H](O[C@@H]4C(CSc5ccccc5C(=O)[O-])O[C@H](O[C@@H]5C(CSc6ccccc6C(=O)[O-])O[C@H](O[C@@H]6C(CSc7ccccc7C(=O)[O-])O[C@H](O[C@@H]7C(CSc8ccccc8C(=O)[O-])O[C@H](O[C@@H]8C(CSc9ccccc9C(=O)[O-])O[C@H](O[C@@H]9C(CSc%10ccccc%10C(=O)[O-])O[C@H](O[C@H]1C(O)C2O)C(O)C9O)C(O)C8O)C(O)C7O)C(O)C6O)C(O)C5O)C(O)C4O)C(O)C3O.[Na+].[Na+].[Na+].[Na+].[Na+].[Na+].[Na+].[Na+] (stereo not given in full) |  |  |  | 227 µM | 42.3% |  | 
3 | OC[C@H]1O[C@@H]2O[C@H]3[C@H](O)[C@@H](O)[C@@H](O[C@H]4[C@H](O)[C@@H](O)[C@@H](O[C@H]5[C@H](O)[C@@H](O)[C@@H](O[C@H]6[C@H](O)[C@@H](O)[C@@H](O[C@H]7[C@H](O)[C@@H](O)[C@@H](O[C@H]8[C@H](O)[C@@H](O)[C@@H](O[C@H]1[C@H](O)[C@H]2O)O[C@@H]8CO)O[C@@H]7CO)O[C@@H]6CO)O[C@@H]5CO)O[C@@H]4CO)O[C@@H]3CO [BETADEX] | 20 µmol/kg |  |  | > 360 µM |  | 92.9% | 29%
